Source: ChEMBL document CHEMBL1123216, “Sustained brain-specific delivery of estradiol causes long-term suppression of luteinizing hormone secretion” (J Med Chem, 1986)

Key:
Assay type in all cases: functional, organism-based
Rattus norvegicus [1] = assay: Serum concentration of estradiol 24 days after intravenous administration in Orchidectomized rats
How it was run: (§1)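 Male rats were orchidectomized and 2 weeks later given a single iv dose (2.1 or 3.0 mg/kg, dimethyl sulfoxide vehicle). After decapitation at 12, 18 or 24 days, serum estradiol was measured by a published radioimmunoassay in modified form, in duplicate. Assay sensitivity limit was 20 pg/mL. Values are mean ± SEM, with the number of samples below the limit given per group.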

Rattus norvegicus [2] = assay: Serum concentration of LH 12 days after intravenous administration in Orchidectomized rats
How it was run: (§2)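 Male rats given a single iv dose (2.1 or 3.0 mg/kg, dimethyl sulfoxide vehicle at 0.5 mL/kg) 2 weeks after orchidectomy. At 12, 18 or 24 days they were killed by decapitation and serum LH was measured by radioimmunoassay, expressed against reference preparation LH-RP-2. Samples assayed in duplicate; mean ± SEM, 6–7 animals per group.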

Rattus norvegicus [3] = assay: Serum concentration of LH 18 days after intravenous administration in Orchidectomized rats; how it was run: as §2
Rattus norvegicus [4] = assay: Serum concentration of LH 24 days after intravenous administration in Orchidectomized rats; how it was run: as §2
Rattus norvegicus [5] = assay: Serum concentration of estradiol 12 days after intravenous administration in Orchidectomized rats; how it was run: as §1
Rattus norvegicus [6] = assay: Serum concentration of estradiol 18 days after intravenous administration in Orchidectomized rats; how it was run: as §1

| SMILES | Concentration (Rattus norvegicus [1]) [ng/mL] | Concentration (Rattus norvegicus [2]) [ng/mL] | Concentration (Rattus norvegicus [3]) [ng/mL] | Concentration (Rattus norvegicus [4]) [ng/mL] | Concentration (Rattus norvegicus [5]) [ng/mL] | Concentration (Rattus norvegicus [6]) [ng/mL] |
| --- | --- | --- | --- | --- | --- | --- |
| C[S+](C)[O-] | 0.0244 | 6.8 | 12.4 | 8.6 | 0.0275 | < 0.02 |
| CN1C=CCC(C(=O)O[C@H]2CC[C@H]3[C@@H]4CCc5cc(O)ccc5[C@H]4CC[C@]23C)=C1 | 0.0241 | 0.8 | 1.7 | 2.9 | 0.0259 | < 0.02 |
| C[C@]12CC[C@@H]3c4ccc(O)cc4CC[C@H]3[C@@H]1CC[C@@H]2O | 0.0312 | 12.9 | 12.1 | 11.6 | 0.0293 | < 0.02 |
